Assay outcomes as filed in PubChem BioAssay.
CRFR2-BP antag – CRF-BP/CRF-R2 complex antagonism; inhibition, % at 11.8 µM; HEK293 CRF-R2/CRF-BP, CRF-induced calcium fluorescence; 350,000 tested, 0.59% active;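 active means inhibition of the ligand-induced calcium signal above about 50% at the single tested concentration, limit read from the data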
DDE Tn7 FP inh – disrupts Tn7 cyclic peptide binding to fibrin D-Dimer-E complex. P02675. FP displacement of FITC-Tn7 peptide from fibrin DD(E); 0% = median of compound wells per plate. inhibition, % at 8.3 µM. 370,000 tested, 0.13% active. AID 720508;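 active means inhibition above the mean of compounds falling within the control limits plus 3 SD of them, cut at about 14% in these data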
Target sequence (P02675 whole entry, looked up): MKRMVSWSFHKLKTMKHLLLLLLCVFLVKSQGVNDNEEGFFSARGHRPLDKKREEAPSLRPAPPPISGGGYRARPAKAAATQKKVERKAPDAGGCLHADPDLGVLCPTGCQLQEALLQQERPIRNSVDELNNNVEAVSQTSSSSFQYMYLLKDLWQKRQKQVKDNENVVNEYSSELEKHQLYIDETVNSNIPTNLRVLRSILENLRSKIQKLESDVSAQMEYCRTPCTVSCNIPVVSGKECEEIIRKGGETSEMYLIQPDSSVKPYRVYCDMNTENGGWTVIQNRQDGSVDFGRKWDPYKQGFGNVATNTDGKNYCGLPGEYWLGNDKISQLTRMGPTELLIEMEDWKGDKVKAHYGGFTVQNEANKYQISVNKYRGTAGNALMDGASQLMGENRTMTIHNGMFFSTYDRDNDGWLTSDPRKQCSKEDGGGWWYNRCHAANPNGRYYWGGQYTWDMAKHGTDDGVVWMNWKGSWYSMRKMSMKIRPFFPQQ
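Measure: % inhibition scaled between sample-field median and high-control FP; Test system: human fibrin DD(E); Quantity: 2 µM final DD(E) protein; Doses: one dose, 8.3 µM nominal; Schedule: compound with protein 10 min, then 3 h after probe, room temperature; Detection: fluorescence polarization; Medium: Tris buffer with calcium and detergent, pH 7.8.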
CendR NRP1 mod – alters CendR peptide binding to human NRP-1 | AID 602438 | FAM-RPARPAR peptide binding to NRP-1, fluorescence polarization | inhibition, % at 25 µM | 360,000 tested, 0.85% active | O14786;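 active means inhibition or corrected inhibition above about 18%, plus a signal ratio from 0.5 to 1.5, limit read from the data, passing the limit was not always enough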
proKLK7 act – activates the human kallikrein-7 zymogen | activation, % at 7 µM | 370,000 tested, 0.9% active | purified proKLK7, EDANS-DABCYL substrate fluorescence; 100% is mature enzyme control, 0% vehicle | AID 652039;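 active means activation above the mean of all tested compounds plus 3 SD, computed per campaign excluding outliers beyond control limits, cut at about 13% in these data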
Target sequence (P49862 whole entry, looked up): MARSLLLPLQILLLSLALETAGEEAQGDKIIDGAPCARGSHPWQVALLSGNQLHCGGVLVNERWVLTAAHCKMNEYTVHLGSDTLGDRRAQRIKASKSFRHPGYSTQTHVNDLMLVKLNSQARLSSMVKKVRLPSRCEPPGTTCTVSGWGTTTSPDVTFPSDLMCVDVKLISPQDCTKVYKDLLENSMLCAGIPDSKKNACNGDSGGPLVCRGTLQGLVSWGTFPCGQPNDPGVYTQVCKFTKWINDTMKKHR
DDE Tn6 FP inh – inhibitors of Tn6 peptide binding to human fibrin DD(E); P02675; Fibrin DD(E) TRITC-Tn6 fluorescence polarization displacement; inhibition, % at 8.3 µM; 370,000 tested, 0.21% active;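 active means inhibition above a per-campaign cutoff: mean of compounds within control limits plus 3 SD, cut at about 15% in these data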
CRFBP-R2 agonist – CRF-BP/CRF-R2 complex agonism; HEK293 CRF-R2/CRF-BP, calcium dye fluorescence (FLIPR); percent of saturating CRF peptide response; activation, % at 13.2 µM; 350,000 tested, 0.46% active;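 active means activation of at least 50%, plus an integration ratio under a set limit after plate pattern correction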
Of the large screens only hits and unclear results are named; the others gave an inactive call. Only some compounds are listed: those with a hit (about 2.9% of all), similar ones and a draw of the others.

O=[N+]([O-])c1ccc(N/N=C/c2sc(N3CCOCC3)nc2-c2ccccc2)c(S(=O)(=O)Nc2ccc(Cl)cc2)c1	CRFBP-R2 agonist 83.0
CC(NC(=S)NCCCN1CCOCC1)C12CC3CC(CC(C3)C1)C2 (stereo not drawn)	CendR NRP1 mod 26.7
C=CCN(c1ccccc1)S(=O)(=O)c1cccc(C(=O)O)c1	CRFR2-BP antag 98
COc1ccc(N2C(=O)CCC(C(=O)NCc3ccccn3)C2c2ccc(OC)c(OC)c2)cc1 (stereo not drawn)	CendR NRP1 mod 22
CC(=O)N1CCN(C(=O)c2ccc(CNC(=O)c3cccc(Br)c3)cc2)CC1	none (no result: CRFR2-BP antag, CendR NRP1 mod, CRFBP-R2 agonist)
CC(=O)c1cccc(Nc2nc3ccccc3n3cnnc23)c1	CRFR2-BP antag 115.7
COc1ccc(N=Nc2ccc(N)nc2N)cc1	none
COc1c(Cl)cc(-c2noc(C)c2C(=O)NCc2ccc3c(c2)OCO3)cc1Cl	CRFBP-R2 agonist 71
COC(=O)C1=C(C)N(Cc2ccccc2C(F)(F)F)C(=NCc2ccc(OC)cc2)NC1c1ccc(F)cc1 (stereo not drawn)	none (no result: CRFR2-BP antag, CendR NRP1 mod, CRFBP-R2 agonist)
O=C(NC(=S)NNC(=O)c1cccs1)c1ccc(Br)o1	CRFBP-R2 agonist 71
CCCc1cc(-n2ccnc2)n2c(nc3ccccc32)c1C#N	none
Cc1ccsc1/C=N\NC(=O)CCc1c(C)n[nH]c1C	CRFR2-BP antag 52
CCc1ccccc1NC(=O)NC1CC2CCC(C1)N2Cc1ccco1 (stereo not drawn)	CendR NRP1 mod 20
Cc1ccc(S(=O)(=O)N/N=C/c2ccc(OC3CSC3)cc2)cc1	CRFBP-R2 agonist 75
CC(C)C[C@H]1COc2ccc(Cl)cc2S(=O)(=O)N1Cc1cn(Cc2ccc(C(F)(F)F)cc2)nn1	none (no result: CRFR2-BP antag, CendR NRP1 mod, CRFBP-R2 agonist)
COc1ccc([C@H]2OC(=O)C[C@H]2C(=O)N2CCCCC2)cc1OC	none (no result: CRFR2-BP antag, CendR NRP1 mod, CRFBP-R2 agonist)
O=[N+]([O-])c1cc(Cl)cc(/C=N/Nc2nc3ccccc3s2)c1O	CRFR2-BP antag 82
CN(C)C(=O)COC(=O)[C@H](Cc1ccccc1)NC(=O)c1ccco1	CRFBP-R2 agonist 106.6
CN(CCOC(=O)c1cc2ccccc2o1)C1CN(Cc2cn(Cc3ccc([N+](=O)[O-])cc3)nn2)S(=O)(=O)C1 (stereo not drawn)	none (no result: CRFR2-BP antag, CendR NRP1 mod, CRFBP-R2 agonist)
COc1ccc(NC(=O)Nc2nnc(C(C)(C)C)s2)cc1	CRFR2-BP antag 58
CC(C)C[C@H]1COc2cc(N3CCSCC3)ccc2S(=O)(=O)N1C	none (no result: CRFR2-BP antag, CendR NRP1 mod, CRFBP-R2 agonist)
COC(=O)C1CCN(C(=O)CCn2nnc(-c3cccs3)n2)CC1	none (no result: CRFR2-BP antag, CendR NRP1 mod, CRFBP-R2 agonist)
O=C(COC(=O)c1cccs1)Nc1cccc(S(=O)(=O)NC2=NCCCCC2)c1	none
CCCn1nc([N+](=O)[O-])c(C(C#N)c2nc3ccccc3s2)c(Cl)c1=O (stereo not drawn)	CRFR2-BP antag 69, CendR NRP1 mod 34
COc1ccc(C=C2C(=O)c3ccccc3C2=O)cc1O	CRFR2-BP antag 66
COc1ccc(C2C(C(=O)N3CCC(C)CC3)CC(=O)N2c2ccc(OC)cc2)cc1 (stereo not drawn)	none (no result: CRFR2-BP antag, CendR NRP1 mod, CRFBP-R2 agonist)
Cc1c(C(=O)N(C)Cc2ccccc2)oc2ccc(S(=O)(=O)N3CCCC3)cc12	CendR NRP1 mod 25
COC(=O)C1CN(Cc2cn(Cc3ccc(C)cc3)nn2)CCS(=O)(=O)N1Cc1ccc(C)cc1 (stereo not drawn)	none (no result: CRFR2-BP antag, CendR NRP1 mod, CRFBP-R2 agonist)
CCc1ccc(OCC(=O)NN2Cc3ccccc3C2=N)cc1	none
CCn1c(SCC(=O)Nc2ccc3c(c2)OCCO3)nnc1-c1ccccn1	none
C[N+](C)(CC#Cc1ccccc1)CC(=O)c1ccccc1	CendR NRP1 mod 41.9
COc1nc(OC)nc(N2CCC(C(=O)NCc3cccc(OC)c3OC)CC2)n1	none (no result: CRFR2-BP antag, CendR NRP1 mod, CRFBP-R2 agonist)
CCN(CC(=O)Nc1ccc(OC)cc1)C(=O)c1cc(S(=O)(=O)N2CCOCC2)ccc1N1CCCC1	CRFR2-BP antag 70
O=C(COC(=O)c1cccc(Cl)c1)NCc1ccccc1	none
Cc1ccc(Nc2nc(-c3c(C)nc4ncccn34)cs2)cc1	none
CCN(C[C@H]1[C@@H](c2ccc(C3=CCCC3)cc2)[C@H](CO)N1c1nc(C)c(C)s1)S(=O)(=O)c1ccccc1[N+](=O)[O-]	none (no result: CRFR2-BP antag, CendR NRP1 mod, CRFBP-R2 agonist)
COc1ccc2c(c1)CCCN2C(=O)C1CCCN(S(=O)(=O)c2ccc(C(C)(C)C)cc2)C1 (stereo not drawn)	none (no result: CRFR2-BP antag, CendR NRP1 mod, CRFBP-R2 agonist)
Nc1ccc(-c2nc3ccc([N+](=O)[O-])cc3[nH]2)cc1	none
COc1ccc(Cn2nnnc2CN(CCCN2CCOCC2)Cc2cc3cc(OC)ccc3[nH]c2=O)cc1	none
N#CC1=C(N)NC(SCc2ccc(Cl)cc2)=C(C#N)C12CCCCC2	CendR NRP1 mod 29
COc1ccc(OC2C(=O)N(Cc3ccc(F)cc3)C2c2cc(OC)c(OC)c(OC)c2)cc1 (stereo not drawn)	CRFR2-BP antag 123
CC(C)[C@H](NC(=O)c1c(F)cccc1F)C(=O)OCC(=O)NNC(=O)c1ccccc1	CendR NRP1 mod 21.1
Oc1ccc(/C=N/Nc2cc(N3CCOCC3)nc(N3CCOCC3)n2)cc1O	CendR NRP1 mod 26
COc1ccc(Cc2nc(-c3ccc(Br)cc3)no2)cc1	none
Cc1ccc(N=Cc2sc(O)c3ccccc23)cc1	CRFBP-R2 agonist 59
c1ccc(CNC2CC3CCC2C3)cc1 (stereo not drawn)	CendR NRP1 mod 24
CCN(CC)Cc1cc(Nc2c3ccccc3nc3c4ccccc4n(C)c23)cc(CN(CC)CC)c1O	proKLK7 act 23.4
N#Cc1c(C(F)(F)F)cc(-c2ccccc2)nc1SCc1nc(N)nc(N2CCOCC2)n1	CRFBP-R2 agonist 69
O=C1c2ccccc2C(=O)c2c1ccc(C(=O)N1CCCCC1)c2NCCO	none
CCOC(=O)CN1C(=O)S/C(=C/C=C/c2ccc(N(C)C)cc2)C1=O	CRFBP-R2 agonist 90
Cc1cc(/C=C(\C#N)C(=O)OCC#N)c(C)n1CC(C)C	CendR NRP1 mod 33
CC(C)[C@@H]1OC(=O)[C@@H]2CCCN2C(=O)[C@H](C)OC(=O)[C@H](C)[C@@H](C(C)C)NC(=O)[C@@H]2CCCN2C(=O)[C@H]([C@H](C)Cc2ccccc2)NC(=O)[C@@H]2CCCN2C(=O)[C@@H](C(C)C)N(C)C1=O	none (no result: CRFR2-BP antag, CendR NRP1 mod, proKLK7 act, CRFBP-R2 agonist)
CC(C)C[C@H]1COc2cccc(F)c2S(=O)(=O)N1Cc1cn(Cc2ccc(C(F)(F)F)cc2)nn1	none (no result: CRFR2-BP antag, CendR NRP1 mod, CRFBP-R2 agonist)
CC(C)(C)OC(=O)NNC(=O)NC12CC3CC(CC(C3)C1)C2	none
COC(=O)[C@]1(CNC(C)=O)CC(=O)N(Cc2ccc(Cl)cc2)[C@@H]1c1ccc(OC)cc1	none (no result: CRFR2-BP antag, CendR NRP1 mod, CRFBP-R2 agonist)
CCC1(CC)C(=O)NN(c2ccccc2)C1=O	CendR NRP1 mod 27
COc1ccc(S(=O)(=O)N2CCC(C(=O)N3CCCCC3)CC2)cc1Cl	none
Cc1ccc2oc(=O)c(/C=C(\O)c3sc(C)nc3C)nc2c1	CRFBP-R2 agonist 122.6
Cc1cc(NC(=O)c2ccc(Cl)cc2Cl)n(-c2ccccc2)n1	CendR NRP1 mod 18
O=C(Nc1ccc(Cl)c(Cl)c1)C1CCCN(c2nnc(-n3cccc3)s2)C1 (stereo not drawn)	none (no result: CRFR2-BP antag, CendR NRP1 mod, CRFBP-R2 agonist)
COc1cccc(C(=O)Nc2ccc(C)cc2)c1	none
Cc1cc(/C=C(/C#N)C(=O)O)c(C)n1-c1cccc2ccccc12	CRFR2-BP antag 76
COc1ccc2nc3ccccc3nc2c1NC(=O)c1ccc(Cl)cc1Cl	CRFBP-R2 agonist 178.2
COc1ccc(N/C=C\C(=O)c2ccc3c(c2)OCO3)cc1OC	none
O=C(CNC(=O)c1cccs1)N=Nc1c(O)[nH]c2ccc([N+](=O)[O-])cc12	CendR NRP1 mod 30
Cc1cc2oc(=O)c3c(c2cc1OC(=O)c1ccco1)CCCC3	none
